Test [1] deals with Human betaherpesvirus 5. Nature of the test: Compound was evaluated for antiviral activity by their capacity to inhibit replication of HCMV virus. In kind it is functional, organism-based. In short, it runs like this:
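Towne strain HCMV (plaque-purified isolate P₀) plaque reduction in HFF cells in 24-well dishes, ~100 pfu/cm² cell sheet. After adsorption, compound in growth medium was added at 4–8 concentrations in duplicate wells. Incubation was 10–12 days at 37 °C, then crystal violet fixation/staining and microscopic plaque counts. IC50 came from linear regression of % plaque reduction vs. log concentration. Ganciclovir served as positive control.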

In test [2] the test system is Human alphaherpesvirus 1. Nature of the test: Compound was evaluated for the antiviral activity by their capacity to inhibit the replication of HSV-1 virus. In kind it is functional, organism-based. Summed up: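 HSV-1 (KOS strain) ELISA in BSC-1 cells, 10 000 cells/well in MEM(E) + 10% calf serum, after overnight culture at 37 °C. Drug was added in quadruplicate with 100 pfu/well virus and incubated 3 days at 37 °C. Detection used HRP-conjugated rabbit anti-HSV-1 with TMB substrate, read at 450/570 nm. IC50 came from regression of % absorbance reduction vs. log concentration. Acyclovir was the positive control.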

Test [3] concerns KB. Nature of the test: Cytotoxicity for the compound was determined by the inhibition of the growing KB cells. Type of test: functional, cell-based. Conditions: Homo sapiens. Summed up: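 KB cell growth was measured over two population doublings. Cells were plated at 3000–5000/well, cultured overnight, then compound was added in quadruplicate at 6–8 concentrations for 48 h at 37 °C in CO₂. Cells were fixed in 95% ethanol, stained with 0.1% crystal violet, eluted with 0.1 N HCl/ethanol and read at 570 nm. IC50 came from regression vs. log concentration. The positive control was 2-acetylpyridine thiosemicarbazone.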

The test system of test [4] is HFF. Briefly: Cytotoxicity for the compound was determined in uninfected stationary human foreskin fibroblasts (HFF) cells. Type of test: functional, cell-based. Summed up:
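Stationary HFF monolayers not affected by virus in the HCMV plaque assay were examined microscopically for cytotoxicity. Visual scoring was done at the time of plaque enumeration, after 10–12 days at 37 °C. IC50 came from regression against log concentration.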

By IC50 is commonly meant the concentration that inhibits the measured activity by half. A lower IC50 goes with higher potency.

As for `CCOc1nc(Cl)c(C(N)=O)nc1[C@@H]1O[C@H](CO)[C@@H](O)[C@H]1O`, the IC50 in test [1], in test [2], in test [3] and in test [4] was greater than 100 µM in each case.

With `CCOC(=O)c1nc([C@@H]2O[C@H](CO)[C@@H](O)[C@H]2O)c(Cl)nc1Cl`, the half-inhibitory concentration (IC50) in test [1] worked out at 3.2 µM; in test [2], 20 µM; in test [3] it was 20 µM; in test [4], 3.2 µM.

For the compound `NC(=O)c1nc([C@@H]2O[C@H](CO)[C@@H](O)[C@H]2O)c(N)nc1Cl`, the IC50 in test [1], in test [2], in test [3] and in test [4] was greater than 100 µM throughout.

`CCOC(=O)c1nc([C@@H]2O[C@H](CO)[C@@H](O)[C@H]2O)c(N)nc1Cl`: the IC50 in test [1], in test [2], in test [3] and in test [4] was greater than 100 µM each time.

Consider `CCOC(=O)c1nc([C@@H]2O[C@H](CO)[C@@H](O)[C@H]2O)c(NC)nc1Cl`, for which the IC50 in test [1], in test [2], in test [3] and in test [4] was greater than 100 µM throughout.

`COc1nc(Cl)c(C(N)=O)nc1[C@@H]1O[C@H](CO)[C@@H](O)[C@H]1O`: the IC50 in test [1], in test [2], in test [3] and in test [4] was greater than 100 µM throughout.

In the case of `OC[C@H]1O[C@@H](c2ncc(Cl)nc2Cl)[C@H](O)[C@@H]1O`, the IC50 was 70 µM in test [1] and greater than 100 µM in test [4].

For the compound `Nc1nc2c(ncn2COC(CO)CO)c(=O)[nH]1` [GANCICLOVIR], the IC50 is 1.8 µM in test [2], greater than 100 µM in test [3] and greater than 100 µM in test [4].

The values are drawn from ChEMBL document CHEMBL1131325, “Synthesis and antiviral evaluation of certain novel pyrazinoic acid C-nucleosides” (J Med Chem, 1998).
